The values that follow come from ChEMBL document CHEMBL1127533, “Presynaptic cholinergic modulators as potent cognition enhancers and analgesic drugs. 2. 2-Phenoxy-, 2-(phenylthio)-, and 2-(phenylamino)alkanoic acid esters” (J Med Chem, 1994).

A word on the Ki: it is the equilibrium dissociation constant of an inhibitor or competing ligand from its target. As a reminder, the ED50 is the midpoint of the dose-response relation.

In experiment [1] the target is Muscarinic acetylcholine receptor. In words: The compound is evaluated for binding affinity against central muscarinic receptor by using [3H]- QNB as radioligand. It counts as protein assay.
Experiment [2] is filed under the species Mus musculus. In words: Analgesic activity in male albino Swiss-Webster mice in hotplate test. It counts as functional. Also on record: unit not given here. In outline: (§1)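 Mouse hot-plate assay after Woolfe, with the plate held at 52.5 ± 0.1 °C and a 45 s cutoff. Groups held 8–20 mice. Analgesic potency is expressed as the ED50.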
For experiment [3], the system named is Mus musculus. Kind of experiment: Analgesic potency was evaluated as effective dose after subcutaneous administration. It counts as functional. The method, boiled down: as §1
The species named for experiment [4] is Mus musculus. In words: Compound was evaluated for analgesic activity, in male albino Swiss-Webster mice with hotplate test and maximum level of analgesia reached is evaluated. It counts as functional. The method, boiled down:
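Mouse hot-plate at 52.5 ± 0.1 °C with a 45 s cutoff. Each compound was given at its maximal nontoxic dose, defined as no visible behavioural change to blinded observers. Efficacy = (max reaction time − pretest)/(same for morphine-HCl 8 mg/kg sc) × 100.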

Experiment [5] concerns Mus musculus. Kind of experiment: Analgesic potency was evaluated as Effective Dose 50 after subcutaneous administration. Standard error given in parenthesis. It counts as functional. Particulars: sc. The method, boiled down: as §1
Where [6] appears, read: Mus musculus, sc, read-out: ED50.

On to `CCC(Oc1ccc(Cl)cc1)C(=O)OC1CC2CCC(C1)N2C.O=C(O)/C=C\C(=O)O` (racemic), for which the Ki in experiment [1] is 0.174 µM. The Analgesic activity in the experiment listed under Mus musculus [2] was determined as 99. Moreover, the ED50 in the experiment on Mus musculus [3] (setting [6]) was 20 mg/kg.
With `CC(Oc1ccc(Cl)cc1)C(=O)OC1CC2CCC(C1)N2C.O=C(O)/C=C\C(=O)O` (racemic), in the experiment listed under Mus musculus [4], the Analgesic activity amounted to 90. The ED50 in the experiment on Mus musculus [3] (setting [6]) was 32 mg/kg.
Take `CN1C2CCC1CC(OC(=O)CCOc1ccccc1)C2.O=C(O)/C=C\C(=O)O` (stereo not given): the Analgesic activity in the experiment filed under Mus musculus [4] was 28. Also, in the experiment with Mus musculus [5], the ED50 was determined as 22 mg/kg.
Consider `CCC(Sc1ccccc1)C(=O)OC1CC2CCC(C1)N2C` (racemic), for which the Ki in experiment [1] is 0.0227 µM. In the experiment listed under Mus musculus [2], this molecule had an Analgesic activity of 103. In the experiment with Mus musculus [3], this molecule gave an ED50 of 18 mg/kg.
